Compounds with a hit are over-represented: about 2% of the library has one in this group of screens.
UCH37 inh: inhibitors of human deubiquitinating enzyme UCH37 | Q9Y5K5 | purified proteasome/UCH37, Ub-AMC cleavage fluorescence | inhibition, % (no concentration beside the values) | actives 0.33% (n = 330,000);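 active = mean inhibition over replicate wells above about 20%, limit read from the data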;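 also: 0% = compound-free wells with enzyme and 100% = wells lacking proteasome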
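System: Proteasome-associated human UCH37 deubiquitinase; Input: 0.15 nM proteasome in added enzyme buffer; Also added: Ub-AMC substrate from 1 µM stock; Incubation: 30 min compound-proteasome preincubation then 25 min substrate reaction, room temperature; Detection: fluorescence, ex 355 nm, em 460 nm; Read-out: % inhibition of Ub-AMC cleavage fluorescence; Benchmarks: no-proteasome and no-compound wells.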
GSTO1 inh: GSTO1 inhibition, counter-screen for RBBP9 inhibitors; actives 1.1% (n = 300,000); inhibition, % at 5.96 µM; recombinant GSTO1, activity-based probe fluorescence polarization;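 active = inhibition above the campaign mean inhibition plus 3 SD, cut at about 35% in these data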;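 also: 0% = GSTO1-1 with DMSO and 100% = wells lacking GSTO1-1 enzyme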
PAD4 FP inh: PAD4 (human) enzyme inhibition; Q9UM07; recombinant PAD4, RCA probe fluorescence polarization; inhibition, % at 6.36 µM; actives 0.41% (n = 330,000); AID 485272;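 active = percent inhibition above a cutoff equal to the mean of all tested compounds plus 3 SD, cut at about 15% in these data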;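 also: 0% = PAD4 with RCA probe and DMSO and 100% = probe without PAD4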
PP5 primary: inhibitors of human protein phosphatase 5 (PP5) | P53041 | purified PP5c, OMFP substrate fluorescence | inhibition, % at 6.7 µM | actives 0.18% (n = 320,000) | AID 1987;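 active = inhibition above the campaign's mean inhibition across all tested compounds plus 3 SD, cut at about 9.5% in these data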;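 also: 0% = DMSO only and 100% = 100 µM cantharidin control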
Apaf-1 inh: blocks human Apaf-1 apoptosome activity; O14727; reconstituted apoptosome caspase-3 activity, DEVD-Rh110 fluorescence; inhibition, % at 20 µM; actives 0.71% (n = 330,000); AID 489030; active = inhibition of at least 40% at 20 µM;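 also: plate controls were DMSO wells for no effect and DEVD-CHO caspase inhibitor wells for full effect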
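Material: reconstituted apoptosome with Apaf-1, cytochrome c, caspase-9, procaspase-3, dATP / Buffer or medium: pH 7.5 Hepes buffer with CHAPS, BSA, DTT / Also added: cytochrome c with DEVD-Rh110 / Schedule: compound with Apaf-1, dATP, procaspase-3 30 min, then 50 min reaction, room temperature / Technique: rhodamine 110 fluorescence at Ex 480/Em 540 nm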
CTSL1 counter: blocks F. hepatica cathepsin L1 in PFM18AAP counter-screen; recombinant F. hepatica cathepsin L1, Z-Leu-Arg-MCA fluorescence; inhibition, % at 5.96 µM; actives 0.49% (n = 300,000);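 active = inhibition above the mean of all tested compounds plus 3 SD, set per screening campaign, cut at about 17% in these data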;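 also: 0% = plate median of test compound wells and 100% = 1 µM Z-Phe-Ala-diazomethylketone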
PAD4 confirm: confirmation of human PAD4 inhibitors; inhibition, % at 6.36 µM; recombinant PAD4, RCA probe fluorescence polarization; actives 28% (n = 1,200); AID 488796; shares compounds with PAD4 FP inh;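 active = mean inhibition across replicates above the hit cutoff set by the earlier primary screen, cut at about 15% in these data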;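 also: inhibitors block active-site labeling by the probe so polarization falls; 0% = PAD4 with probe and DMSO and 100% = probe without PAD4 enzyme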
* marks the source's active call; other numbers are inactive results; / = not tested or not shown.

SMILES	UCH37 inh	GSTO1 inh	PAD4 FP inh	PP5 primary	Apaf-1 inh	CTSL1 counter	PAD4 confirm
CC(=O)Nc1ccc(NC(=O)CCc2c(C)noc2C)cc1	4	/	/	/	-5	/	/
Cc1ccc(NC(=O)c2ccc(=O)[nH]n2)cc1S(=O)(=O)Nc1ccc(SC(F)F)cc1	-2	/	22*	/	3	/	5
O=c1[nH]c(=O)c2nnc(NN=Cc3ccccc3F)nc2[nH]1	13	/	/	/	/	/	/
COc1cccc(OC)c1C(=O)NCCc1ccccc1	6	2	4	1	-3	1	/
C/C(=C\c1ccccc1F)C1Nc2cccc3cccc(c23)N1	1	/	-12	4	20	/	/
Cc1cc(=O)n(C2CCS(=O)(=O)C2)[nH]1 (configuration not stated)	0	74*	80*	6	28	5	3
COc1cccc(/C=C2\Oc3ccc(O)cc3C2=O)c1O	0	-12	16*	2	13	0	5
Cc1ccc(C2=Nc3ccccc3SC(c3cccc([N+](=O)[O-])c3)C2)cc1 (configuration not stated)	-1	6	18*	1	15	-3	-6
CCn1c(CSc2nnc(-c3ccoc3C)n2C)nc2cc(S(=O)(=O)N(C)C)ccc21	-2	-5	32*	-1	8	-3	15
O=c1[nH]c(CN2CCOCC2)nc2ccccc12	4	-2	-4	-1	-2	-2	/
Cc1ccn2cc(-c3cccc(NC(=O)C(C)C)c3)nc2c1	-7	-3	-1	4	-3	-1	/
CCOC(=O)c1c(C)oc(N=Cc2ccccc2O)c1C#N	-1	/	/	/	/	/	/
CCN(C(=O)C(C)N1C(=O)/C(=C/c2ccco2)SC1=S)C1CCS(=O)(=O)C1 (configuration not stated)	/	31	-1	-1	25	5	/
CCC(=O)Nc1ccccc1C(=O)C(=O)Nc1ccccc1	2	5	20*	2	-2	-1	0
COc1cc(-c2nc(C(=O)NC3CCCCC3)cc3c2[nH]c2ccccc23)cc(OC)c1OC	-43	-18	16*	5	-10	-5	16*
O=C(CSCc1ccccc1Cl)NCCSc1ccccn1	2	7	16*	-1	3	8	1
CCN(CC)S(=O)(=O)c1ccc(N=NC2=C(O)CCCC2=O)cc1	3	8	168*	2	-11	0	4
CNCc1ccccc1Sc1cccc(O)c1	5	4	2	3	-1	0	/
C(=NNc1nc(Nc2ccccc2)nc(N2CCOCC2)n1)c1c[nH]c2ccccc12	1	/	/	/	/	/	/
C=C(C)CN(CC)c1nc(N)c2c(N)nc3c(c2c1C#N)CC(=O)N3C12CC3CC(CC(C3)C1)C2	-66	26	-2	3	16	4	/
COC(=O)c1cccc(NC(=O)CCc2c(C)noc2C)c1	0	/	31*	1	-6	/	0
COc1ccc(-c2csc(/C(C#N)=C\c3ccc(OC)c([N+](=O)[O-])c3)n2)cc1	-7	7	-4	-2	6	0	/
CCCCNc1nc(Nc2ccc(C)c(Cl)c2)c2cnn(C)c2n1	-4	-7	1	5	23	3	/
COc1cc(/C=N\Nc2nncn2N)ccc1OC(C)=O	/	3	31*	-1	-12	-2	7
CC1CCN(c2ccc(/C=N\Nc3nncn3N)cc2[N+](=O)[O-])CC1	/	18	30*	4	/	-7	-7
COC(=O)c1ccc(C(=O)OC)c(NC(=O)COc2ccccc2OC)c1	0	-3	16*	3	11	0	18*
COC/C=C/C1=CC2=CC(=O)C(C)(OC(=O)c3cnc4ccccc4n3)C(=O)C2=CN1CC1CC1 (configuration not stated)	41*	22	24*	2	27	1	3
COc1ccc(C2/C=C\CN(C(=O)Nc3ccc(C(F)(F)F)cc3)CC(=O)N2Cc2ccc(F)cc2)cc1 (configuration not stated)	0	-2	1	8	23	2	/
Cc1occc1C(=O)NN=C/C=C/c1ccccc1	11	/	/	/	/	/	/

Screening data deposited in PubChem by several laboratories.
